A short description of the data set: Toxicity liver stage against HepG2, at 10uM. The format is cell-based. Set-up: test concentration 10 uM, cell line HepG2-A16-CD81EGFP. The note with it: human, HepG2-A16-CD81EGFP cells; read-out: INHIBITION
Put shortly: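 Uninfected HepG2-A16-CD81EGFP cells, 3 × 10^3 per well, 1536-well, plated on prespotted compound at 10 μM final, parasite-free screening media added to match infected plates; puromycin 10 μM positive, DMSO 0.5% negative; run in parallel with 48 h PbLuc assay at 37 °C, 5% CO2; viability by CellTiter-Glo luminescence, normalized to controls.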
For `CC(C)COC(C)C(=O)NCCNS(C)(=O)=O` (configuration not stated), the cytotoxicity at 10 µM is -5.26%.

Take `O=C(CSc1nncs1)N1CCN(Cc2ccc(Cl)s2)CC1`: the cytotoxicity at 10 µM was -4.14%.

On to `CC[S+](CC)[c-]1c(=O)[nH]c(=O)n(Cc2ccc(F)cc2)c1=O`, for which the cytotoxicity at 10 µM worked out at 4.12%.

`O=C1CCC2(CCCN(C(=O)Cc3ccccc3)C2)N1` (configuration not stated): the cytotoxicity at 10 µM was 8.18%.

Regarding `O=C(NC1CC1)N1C[C@H]2CN(c3ccccc3)C(=O)[C@H]2C1`, the cytotoxicity at 10 µM is -1.13%.

For `Cc1nc(-c2cc(C(=O)NCC(C)(C)CO)c3ccccn23)cs1`, the cytotoxicity at 10 µM is 6.1%.

Regarding `COc1cc(N2C[C@@H]3COC[C@]3(C(=O)NCc3ccccn3)C2)ncn1`, the cytotoxicity at 10 µM is 7.55%.

For `CC(C)N(C)Cc1noc2c1CN(C(=O)c1cnccn1)CC2`, the cytotoxicity at 10 µM came to 4.44%.

Turning to `Cc1cc(CN2C[C@H]3CCC[C@@]3(COCC(=O)N3CCCC3)C2)no1`, the cytotoxicity at 10 µM was determined as 8.31%.

For the molecule `CN(C)Cc1cc(=O)n2c(n1)CN(CC1CC1)CCC2`, the cytotoxicity at 10 µM is 5.71%.

Regarding `Cc1ccc(Cn2c(=O)[nH]c3csnc3c2=O)cc1`, the cytotoxicity at 10 µM is 2.93%.

Consider `O=C(NCCN1CCNCC1)c1c(O)c2ccccc2[nH]c1=O`, for which the cytotoxicity at 10 µM amounted to 21%.

Consider `Cc1nc(N2CCCCC2)ncc1-c1cc(O)[nH]n1`, for which the cytotoxicity at 10 µM is 2.76%.

Regarding `COc1ccc2c(c1)CC(C1CCOCC1)N(C(=O)c1ccn(C)n1)C2` (configuration not stated), the cytotoxicity at 10 µM came out at 1.78%.

As for `CC(C)c1cc(C(=O)N2CCC3(CCc4ccccc4C(=O)N3)C2)no1` (configuration not stated), the cytotoxicity at 10 µM was 6.83%.

For the molecule `CCc1nccn1CCC(=O)N1CCCC1c1cncc(NC)n1` (configuration not stated), the cytotoxicity at 10 µM was 3.53%.

As for `O=c1[nH]cc(N2CCCCC2)c(=O)[nH]1`, the cytotoxicity at 10 µM was found to be 5.55%.

For `FC(F)(F)c1nc(NC2CCc3ncnn3C2)c2ccccc2n1` (configuration not stated), the cytotoxicity at 10 µM was -2.99%.

Turning to `Cc1ccc(S(=O)(=O)Nc2cccnc2O)cc1C`, the cytotoxicity at 10 µM was 3.33%.

Turning to `COc1cccc(CNC(=O)CCOc2ccccc2C)c1`, the cytotoxicity at 10 µM is -1.2%.

Take `CCNc1cc2c(nn1)CCN(C(=O)Cc1ccc3c(c1)CCO3)C2`: the cytotoxicity at 10 µM amounted to 1.42%.

`O=C(c1ccc(SC(F)F)cc1)N1CCOCC1c1ncon1` (configuration not stated): the cytotoxicity at 10 µM was 4.79%.

Take `Cc1nnc(NC(=O)NCC(C)N2CCOCC2)s1` (configuration not stated): the cytotoxicity at 10 µM is -10.6%.

`CCC(=O)N1CCCN(Cc2cc(F)cc(Br)c2)CC1`: the cytotoxicity at 10 µM was 10.3%.

`CC(=O)c1csc(-c2csc(Cn3ccc(=O)[nH]c3=O)n2)c1`: the cytotoxicity at 10 µM came out at 5.39%.

For `CCC(=O)NC1CCCN(Cn2nc(C(C)(C)C)ccc2=O)C1` (configuration not stated), the cytotoxicity at 10 µM was -1.69%.

For `CCc1nnc(C(C)N2CCc3cncnc3C2)o1` (configuration not stated), the cytotoxicity at 10 µM amounted to 7.49%.

Take `CCC(C)CS(=O)(=O)NC(=O)C1CC1` (configuration not stated): the cytotoxicity at 10 µM was -4.69%.

For the molecule `Cc1cccc(C2(CNC(=O)C(C)S(C)(=O)=O)CCCC2)c1` (configuration not stated), the cytotoxicity at 10 µM is -2.76%.

`Cc1csc(CNC(=O)NCC2(c3ccc4c(c3)OCO4)CC2)n1`: the cytotoxicity at 10 µM came to 0.0902%.

With `Cc1cc(CN2CCN(c3ccnc(-c4ccccc4)n3)CC2)no1`, the cytotoxicity at 10 µM was -8.92%.

Take `CCC(=O)N1CCC(NC(=O)c2cccc(-n3ccnc3)c2)C1` (configuration not stated): the cytotoxicity at 10 µM worked out at 8.96%.

`Cc1cc(CNC(=O)N2CCc3ccccc3C2CO)c(C)o1` (configuration not stated): the cytotoxicity at 10 µM amounted to 7.44%.

Regarding `O=C(NCCN1CCOCC1)NCc1ncc(-c2ccccc2)o1`, the cytotoxicity at 10 µM was found to be 1.26%.

For `COc1cc(CNC(=O)NCCCF)cc(Br)c1OC`, the cytotoxicity at 10 µM worked out at 11.4%.

Take `CCn1cc(C(=O)NC2CCN(S(C)(=O)=O)CC2)c2ccccc21`: the cytotoxicity at 10 µM amounted to 0.95%.

Take `Cn1cc(NC(=O)Cn2c(CS(C)(=O)=O)nc3ccccc32)cn1`: the cytotoxicity at 10 µM worked out at 1.31%.

Take `COc1ccc(C2CCCN2C(=O)CCNc2ncccn2)cc1` (configuration not stated): the cytotoxicity at 10 µM was -13.9%.

On to `O=C(C1CCOC1)N1CCC2(CC1)Cc1ccccc1CNC2=O` (configuration not stated), for which the cytotoxicity at 10 µM is -113%.

Regarding `CC(C)CC(=O)N1CCc2ccc(S(=O)(=O)N3CCN(C)CC3)cc2C1`, the cytotoxicity at 10 µM is -15.3%.

In the case of `O=C(NCCn1cc(Cl)cn1)C1CCN(C(=O)C2CC2)CC1`, the cytotoxicity at 10 µM was -50.5%.

For the molecule `NC1CCN(S(=O)(=O)c2ccc(C(=O)N3CCSCC3)cc2)C1` (configuration not stated), the cytotoxicity at 10 µM stood at 7.1%.

`CN(CC1COc2ccccc2O1)C(=O)c1ccc(-c2cn[nH]c2)nc1` (configuration not stated): the cytotoxicity at 10 µM is 5.37%.

On to `CN(CC1(CO)CCCC1)[C@@H]1c2ccccc2C2(CCNCC2)[C@H]1O`, for which the cytotoxicity at 10 µM was 1.44%.

`COCCc1noc(CN(C)C(=O)C(C)N2CCc3ccccc3C2)n1` (configuration not stated): the cytotoxicity at 10 µM is -0.262%.

Consider `Cc1cc(C)cc(N2CCN(Cc3cccc(CCN)c3)CC2=O)c1`, for which the cytotoxicity at 10 µM was 3.32%.

For the molecule `Cc1cnc(NCc2ccncc2)nc1-c1cnn(C)c1`, the cytotoxicity at 10 µM stood at 15.4%.

Consider `CCn1c(N)nc2cc(C(=O)NCc3ccccc3Cl)cnc21`, for which the cytotoxicity at 10 µM was -14.1%.

On to `Cc1cnn(CC2CCCN2Cc2nnc(C3CC3)o2)c1` (configuration not stated), for which the cytotoxicity at 10 µM is -21.7%.

In the case of `COc1c(CNCc2cccc(Cn3cccn3)c2)c(C)nn1C`, the cytotoxicity at 10 µM was found to be 1.33%.

On to `CC(C(=O)NCc1ccc(N2CCN(C)CC2)nc1)n1cccn1` (configuration not stated), for which the cytotoxicity at 10 µM was -9.51%.

Consider `CCOc1ccc(C#N)cc1NCC(=O)NC(=O)NC`, for which the cytotoxicity at 10 µM is -8.35%.

For the molecule `O=C(c1ccc(-n2ccnc2)cc1)N1CCCC(n2ccnc2)C1` (configuration not stated), the cytotoxicity at 10 µM was -21.1%.

On to `CCN(CC1CCCO1)C(=O)Nc1cc(C(N)=O)ccc1OC` (configuration not stated), for which the cytotoxicity at 10 µM is -7.33%.

`Cc1cc(CN2CCOC(CNc3cccnn3)C2)on1` (configuration not stated): the cytotoxicity at 10 µM was -13.8%.

With `Cc1csc(N2CCN(C(=O)c3ccc(C)s3)CC2)n1`, the cytotoxicity at 10 µM is -24.3%.

Turning to `Cc1cc(C)n(CC2CCCN2C(=O)Cc2c(C)nc(C)[nH]c2=O)n1` (configuration not stated), the cytotoxicity at 10 µM was -12.8%.

With `CCc1nc(C)c(C(=O)NCCNc2ncccc2C#N)s1`, the cytotoxicity at 10 µM is -8.54%.

`NC(=O)c1cc(C2CCCN(C(=O)CCc3cscn3)C2)n[nH]1` (configuration not stated): the cytotoxicity at 10 µM was -7.59%.

Regarding `c1ccc(-n2ncc(CNC3CCc4ncnn4C3)n2)cc1` (configuration not stated), the cytotoxicity at 10 µM was -3.38%.

`Cc1ccccc1OCCC(=O)N1CCCC(n2cncn2)C1` (configuration not stated): the cytotoxicity at 10 µM is -17.6%.

For `CCn1ccnc1CNCC1CCN(CC(O)c2ccccc2)CC1` (configuration not stated), the cytotoxicity at 10 µM is -12.8%.

For `Cc1cnc(CN2CCOC(CNc3cccnn3)C2)cn1` (configuration not stated), the cytotoxicity at 10 µM was -5.15%.

For the molecule `O=C1CCC2(CCC(NCc3ccoc3)CC2)N1` (configuration not stated), the cytotoxicity at 10 µM is 1.14%.

Consider `c1cc(CN2CC[C@H]3CO[C@H](CN4CCOCC4)[C@H]3C2)cs1`, for which the cytotoxicity at 10 µM was 4.91%.

Regarding `COc1ccc(CCNCc2c(C)nn(C)c2N(C)C)cc1OC`, the cytotoxicity at 10 µM was -11.3%.

Take `COCC(=O)N1CCc2ccc(=O)n(Cc3csc(C)n3)c2CC1`: the cytotoxicity at 10 µM was 8.19%.

In the case of `Cn1cc(C(=O)N2CC[C@@H]3[C@@H]2CCN3c2ncc(F)cn2)cn1`, the cytotoxicity at 10 µM worked out at 13.8%.

With `Cc1ccsc1C(=O)N1C[C@@H]2CN(Cc3ccoc3)CCO[C@@H]2C1`, the cytotoxicity at 10 µM was -1.19%.

On to `CC(=O)N1CCCC1c1nnn2cc(Nc3ccccc3)ccc12` (configuration not stated), for which the cytotoxicity at 10 µM is 12.2%.

Regarding `CC(C)CCN1CCc2[nH]nc(C(=O)N3CCCC3C)c2C1` (configuration not stated), the cytotoxicity at 10 µM was determined as 4.32%.

`O=C(CCc1ccccc1)NC1CCC2(CCC(=O)N2)CC1` (configuration not stated): the cytotoxicity at 10 µM was determined as 1.35%.

The values above are taken from ChEMBL document CHEMBL4513216, “Probing the Open Global Health Chemical Diversity Library for Multistage-Active Starting Points for Next-Generation Antimalarials” (ACS Infect Dis, 2020).
